The MIC is the lowest concentration found to suppress growth. A word on the IC50: it is the concentration that gives 50% inhibition.

For eleven compounds, MIC, IC50 and selectivity ratio results are on record in ChEMBL document CHEMBL1157051, “New dioxazole derivatives: Synthesis and effects on the growth of Entamoeba histolytica and Giardia intestinalis” (Eur J Med Chem, 2010).

Each structure is given as a SMILES string. In brackets after ≈: the same amount, converted by molar mass.

For one series, the system named is Giardia intestinalis. The series can be described thus: Antigiardial activity against Giardia intestinalis Thai trophozoites after 24 hrs by inverted microscopic analysis. It counts as functional. As to conditions: Giardia duodenalis.
The next series has as its system Entamoeba histolytica. The series can be described thus: Antiamoebic activity against Entamoeba histolytica HM-1:IMSS trophozoites after 72 hrs by microdilution technique. The series is classed as functional, organism-based. The essentials: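 HM1:IMSS trophozoites in TYIS-33 medium, detached by chilling on ice; 1.7 × 10⁴ organisms/well. Samples in DMSO (final ≤0.1%), diluted in medium. Plates gassed with nitrogen 10 min, incubated 37 °C for 72 h. Washed in warm 0.9% NaCl, methanol-fixed, eosin-stained, dye released with 0.1 N NaOH, OD 490 nm. IC50 from linear regression of % inhibition vs log dose; triplicate.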
(In broth dilution the organism is exposed to a series of concentrations in liquid medium.)

The next series concerns Vero. The series can be described thus: Cytotoxicity against african green monkey Vero cells after 72 hrs by SRB assay. The series is classed as cell-based. As to conditions: Chlorocebus sabaeus. The essentials: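 Vero (ATCC CCL-81) at 10⁵ cells/mL in Eagle's MEM with heat-inactivated FBS and 1 mM sodium pyruvate. Samples at maximum final concentration […]; 0.05% DMSO negative control. 72 h at 37 °C, 5% CO₂. Viability by sulphorhodamine B assay; cytotoxic defined as IC50 below the 180 cutoff.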
In general terms: The SRB assay estimates cell density from bound dye.

Series [1] is described as follows: Safety index, ratio of IC50 for african green monkey Vero cells to IC50 for Entamoeba histolytica HM-1:IMSS. As to conditions: read-out: Ratio IC50. It counts as toxicity, cell-based.

`Cc1ncc([N+](=O)[O-])n1CCO` [METRONIDAZOLE] had an MIC against Giardia intestinalis of 14.6 µM (≈ 2.5 µg/mL).

For `O=[N+]([O-])c1ccc(C2=NOC(c3ccccc3)O2)s1` (stereo not given), the IC50 is 9.97 µM in the series on Entamoeba histolytica and under 180 µM in the series with Vero. In addition, in the series on Giardia intestinalis, the lowest concentration to inhibit growth (MIC) was 5.65 µM (≈ 1.56 µg/mL).

Turning to `CC1(c2ccccc2)ON=C(c2ccc([N+](=O)[O-])s2)O1` (stereo not given), the IC50 with Entamoeba histolytica is 3.77 µM; in the series with Vero, under 180 µM. This compound gave an MIC in the series on Giardia intestinalis of 10.8 µM (≈ 3.13 µg/mL).

`Cc1ccc(C2=NOC(c3ccccc3O)O2)cc1` (stereo not given) yielded an IC50 in the series with Entamoeba histolytica of 8.61 µM. In the series with Giardia intestinalis, this compound showed an MIC of over 1500 µM.

`Cc1ccc(C2=NOC(C)(c3ccc(Cl)cc3)O2)cc1` (stereo not given) gave an IC50 in the series with Entamoeba histolytica of 7.3 µM. The compound also showed an MIC in the series on Giardia intestinalis of over 1500 µM.

Take `CC1(c2ccc(Cl)cc2)ON=C(c2ccc([N+](=O)[O-])s2)O1` (stereo not given): the half-inhibitory concentration (IC50) in the series on Entamoeba histolytica is 6.1 µM; with Vero, under 180 µM. The compound also displayed an MIC against Giardia intestinalis of 4.55 µM (≈ 1.48 µg/mL).

Consider `COc1ccc(C2ON=C(c3ccc(C)cc3)O2)cc1` (stereo not given), for which the IC50 was 1.8 µM with Entamoeba histolytica and over 180 µM in the series with Vero. In the series with Giardia intestinalis, the MIC is over 1500 µM. In addition, in series [1], the selectivity ratio is over 100.

For the compound `COc1ccc(C2ON=C(c3ccc([N+](=O)[O-])s3)O2)cc1` (stereo not given), the IC50 was 1.6 µM in the series on Entamoeba histolytica and under 180 µM in the series with Vero. This compound returned an MIC against Giardia intestinalis of 20.4 µM (≈ 6.25 µg/mL).

In the series with Entamoeba histolytica, `Cc1ccc(C2=NOC(c3ccccc3)O2)cc1` (stereo not given) came in with an IC50 of 7.82 µM. Besides, in the series on Giardia intestinalis, the MIC is over 1500 µM.

Consider `Cc1ccc(C2=NOC(C)(c3ccccc3)O2)cc1` (stereo not given), for which the figures for the IC50 in the series with Entamoeba histolytica and with Vero were 1.8 µM and over 180 µM, respectively. This compound also had an MIC in the series on Giardia intestinalis of over 1500 µM. Also, the selectivity ratio in series [1] was over 100.

Take `O=[N+]([O-])c1ccc(C2=NOC(c3ccccc3O)O2)s1` (stereo not given): the figures for the IC50 with Entamoeba histolytica and in the series on Vero were 2.64 µM and under 180 µM, respectively. This compound yielded an MIC in the series on Giardia intestinalis of 5.33 µM (≈ 1.56 µg/mL).
